From ChEMBL document CHEMBL1157465, “Design, synthesis, and biological evaluation of novel 3-aryl-4-(1H-indole-3yl)-1,5-dihydro-2H-pyrrole-2-ones as vascular endothelial growth factor receptor (VEGF-R) inhibitors” (J Med Chem, 2008)
pIC50: −log10 of the molar value.

Tests used:
[1] = target: Vascular endothelial growth factor receptor 2 (Homo sapiens, UniProt P35968); experiment: Inhibition of human recombinant VEGFR2
Outline: (§1)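 Recombinant human tyrosine kinases (EPHB4, TIE2, VEGF-R2, VEGF-R3), expressed in Sf9 insect cells as GST- or His-fusions, with poly(Glu,Tyr) 4:1 as substrate. Conditions: 1 µM [γ-33P]ATP, pH 7.5 HEPES buffer with Mg/Mn, DTT and vanadate, 30 °C for 80 min, 1% DMSO. Ten concentrations were tested and IC50 came from scintillation counting of incorporated 33P.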

[2] = target: Vascular endothelial growth factor receptor 3 (Homo sapiens, UniProt P35916); experiment: Inhibition of human recombinant VEGFR3; outline: as §1
Chain of Vascular endothelial growth factor receptor 3 (P35916 whole entry): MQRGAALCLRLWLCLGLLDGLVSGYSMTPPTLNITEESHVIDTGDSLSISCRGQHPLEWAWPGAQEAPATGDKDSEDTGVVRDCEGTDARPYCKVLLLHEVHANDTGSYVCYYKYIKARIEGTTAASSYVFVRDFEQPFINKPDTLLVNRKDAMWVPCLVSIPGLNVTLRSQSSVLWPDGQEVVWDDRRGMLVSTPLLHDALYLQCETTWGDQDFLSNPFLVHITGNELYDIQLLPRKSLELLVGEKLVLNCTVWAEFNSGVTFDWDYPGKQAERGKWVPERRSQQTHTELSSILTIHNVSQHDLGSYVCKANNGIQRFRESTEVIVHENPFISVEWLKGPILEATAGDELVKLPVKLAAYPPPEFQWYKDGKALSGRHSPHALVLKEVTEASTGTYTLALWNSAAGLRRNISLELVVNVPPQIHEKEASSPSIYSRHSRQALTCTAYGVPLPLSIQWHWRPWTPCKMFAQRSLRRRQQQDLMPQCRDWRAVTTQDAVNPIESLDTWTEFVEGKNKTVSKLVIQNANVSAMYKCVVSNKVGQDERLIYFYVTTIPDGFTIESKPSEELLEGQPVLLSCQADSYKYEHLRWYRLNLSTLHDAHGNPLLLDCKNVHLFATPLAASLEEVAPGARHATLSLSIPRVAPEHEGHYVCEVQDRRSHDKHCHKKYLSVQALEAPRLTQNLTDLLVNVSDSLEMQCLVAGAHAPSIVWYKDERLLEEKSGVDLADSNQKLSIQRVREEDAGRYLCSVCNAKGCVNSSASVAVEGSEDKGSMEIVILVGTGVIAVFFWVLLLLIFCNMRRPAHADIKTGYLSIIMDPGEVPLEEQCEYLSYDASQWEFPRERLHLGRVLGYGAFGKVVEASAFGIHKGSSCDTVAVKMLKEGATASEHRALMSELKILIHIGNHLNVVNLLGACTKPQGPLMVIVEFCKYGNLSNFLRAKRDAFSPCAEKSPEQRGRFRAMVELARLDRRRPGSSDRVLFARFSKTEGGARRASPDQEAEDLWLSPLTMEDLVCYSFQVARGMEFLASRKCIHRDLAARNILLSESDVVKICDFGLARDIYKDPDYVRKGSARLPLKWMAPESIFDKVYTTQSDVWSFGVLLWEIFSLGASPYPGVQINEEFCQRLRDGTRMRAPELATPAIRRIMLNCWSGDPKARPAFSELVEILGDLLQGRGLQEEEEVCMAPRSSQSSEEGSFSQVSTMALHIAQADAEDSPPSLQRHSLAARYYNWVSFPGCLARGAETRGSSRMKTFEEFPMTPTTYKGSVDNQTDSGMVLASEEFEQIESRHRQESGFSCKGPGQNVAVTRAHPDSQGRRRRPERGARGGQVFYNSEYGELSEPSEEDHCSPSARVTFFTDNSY

[3] = target: T1, Receptor-type tyrosine-protein kinase FLT3 (Homo sapiens, UniProt P36888); experiment: Inhibition of human recombinant FLT3
T1 sequence (P36888 whole entry): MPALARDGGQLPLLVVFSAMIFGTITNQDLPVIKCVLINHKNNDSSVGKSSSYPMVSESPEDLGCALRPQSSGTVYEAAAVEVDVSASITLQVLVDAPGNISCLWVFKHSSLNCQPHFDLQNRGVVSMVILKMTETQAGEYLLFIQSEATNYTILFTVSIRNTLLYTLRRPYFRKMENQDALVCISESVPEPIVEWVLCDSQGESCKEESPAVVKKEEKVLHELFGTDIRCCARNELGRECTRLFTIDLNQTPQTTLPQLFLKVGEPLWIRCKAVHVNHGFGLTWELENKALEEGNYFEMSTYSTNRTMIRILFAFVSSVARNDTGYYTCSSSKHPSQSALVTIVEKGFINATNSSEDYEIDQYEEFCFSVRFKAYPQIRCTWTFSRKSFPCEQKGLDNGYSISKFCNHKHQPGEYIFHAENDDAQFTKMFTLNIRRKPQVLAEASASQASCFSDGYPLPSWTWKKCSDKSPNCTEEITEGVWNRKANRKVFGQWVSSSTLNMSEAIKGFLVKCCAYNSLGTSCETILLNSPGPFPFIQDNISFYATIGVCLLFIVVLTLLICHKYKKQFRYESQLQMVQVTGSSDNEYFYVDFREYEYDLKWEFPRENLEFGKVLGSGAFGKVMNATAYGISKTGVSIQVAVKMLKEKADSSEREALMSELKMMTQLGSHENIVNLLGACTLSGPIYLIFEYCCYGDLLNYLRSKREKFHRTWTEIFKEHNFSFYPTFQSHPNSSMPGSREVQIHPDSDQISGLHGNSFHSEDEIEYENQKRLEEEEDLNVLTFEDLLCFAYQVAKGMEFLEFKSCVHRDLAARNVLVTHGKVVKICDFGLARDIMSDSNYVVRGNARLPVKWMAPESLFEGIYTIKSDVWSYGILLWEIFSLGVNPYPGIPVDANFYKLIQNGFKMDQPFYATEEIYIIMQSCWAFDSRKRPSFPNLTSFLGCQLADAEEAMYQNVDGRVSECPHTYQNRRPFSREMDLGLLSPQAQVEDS
Outline: (§2)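 Human kinases expressed in Sf9 cells via baculovirus as GST or His fusions and affinity purified. 33PanQinase assay in 60 mM HEPES-NaOH pH 7.5, 3 mM MgCl2, 3 mM MnCl2, 3 µM orthovanadate, 1.2 mM DTT, 1 µM [γ-33P]ATP, 1% DMSO; 30 °C, 80 min. Substrates: poly(Glu,Tyr) 4:1 for ERBB2, IGF1-R and SRC; poly(Ala,Glu,Lys,Tyr) 6:2:5:1 for FLT3. IC50 from 10 concentrations by scintillation counting.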

[4] = target: T2, Serine/threonine-protein kinase PLK4 (Homo sapiens, UniProt O00444); experiment: Inhibition of human recombinant SAK
T2 sequence (O00444 whole entry): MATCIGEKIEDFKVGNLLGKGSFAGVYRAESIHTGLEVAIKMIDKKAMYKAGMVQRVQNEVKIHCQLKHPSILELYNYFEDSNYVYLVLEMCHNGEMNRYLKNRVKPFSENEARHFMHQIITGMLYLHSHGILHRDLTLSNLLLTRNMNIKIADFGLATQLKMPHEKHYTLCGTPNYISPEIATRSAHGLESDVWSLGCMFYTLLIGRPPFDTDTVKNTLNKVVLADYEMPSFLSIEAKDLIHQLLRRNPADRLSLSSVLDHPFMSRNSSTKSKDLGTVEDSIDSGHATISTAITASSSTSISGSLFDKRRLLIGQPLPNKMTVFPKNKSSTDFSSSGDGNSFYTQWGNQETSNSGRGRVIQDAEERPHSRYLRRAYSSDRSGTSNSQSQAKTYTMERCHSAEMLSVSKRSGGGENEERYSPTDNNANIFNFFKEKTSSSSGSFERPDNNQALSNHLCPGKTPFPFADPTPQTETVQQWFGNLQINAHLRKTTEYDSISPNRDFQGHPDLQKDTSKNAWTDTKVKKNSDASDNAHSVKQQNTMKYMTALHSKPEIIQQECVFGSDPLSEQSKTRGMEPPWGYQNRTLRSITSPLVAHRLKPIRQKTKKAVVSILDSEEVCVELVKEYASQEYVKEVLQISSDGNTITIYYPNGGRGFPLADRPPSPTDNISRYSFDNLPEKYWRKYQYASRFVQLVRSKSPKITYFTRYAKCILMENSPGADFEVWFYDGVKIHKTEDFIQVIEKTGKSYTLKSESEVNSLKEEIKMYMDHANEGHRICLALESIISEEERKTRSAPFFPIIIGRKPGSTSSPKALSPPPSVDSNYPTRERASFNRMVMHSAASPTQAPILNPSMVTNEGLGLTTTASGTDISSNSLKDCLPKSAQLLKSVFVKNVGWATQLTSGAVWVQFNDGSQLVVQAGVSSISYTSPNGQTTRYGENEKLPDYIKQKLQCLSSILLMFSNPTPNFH
Outline: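 Human kinase expressed from cDNA in Sf9 cells (baculovirus) as GST- or His-tagged protein, affinity-purified. 10 compound concentrations, 1% DMSO final, 30 °C for 80 min. Stopped with H₃PO₄, 33P incorporation counted, IC50 derived.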

Angiopoietin-1 receptor = Angiopoietin-1 receptor (Homo sapiens, UniProt Q02763); experiment: Inhibition of human recombinant TIE2; outline: as §1
[5] = target: Proto-oncogene tyrosine-protein kinase Src (Homo sapiens, UniProt P12931); experiment: Inhibition of human recombinant SRC; outline: as §2
Chain of Proto-oncogene tyrosine-protein kinase Src (P12931 2-536 limits assumed): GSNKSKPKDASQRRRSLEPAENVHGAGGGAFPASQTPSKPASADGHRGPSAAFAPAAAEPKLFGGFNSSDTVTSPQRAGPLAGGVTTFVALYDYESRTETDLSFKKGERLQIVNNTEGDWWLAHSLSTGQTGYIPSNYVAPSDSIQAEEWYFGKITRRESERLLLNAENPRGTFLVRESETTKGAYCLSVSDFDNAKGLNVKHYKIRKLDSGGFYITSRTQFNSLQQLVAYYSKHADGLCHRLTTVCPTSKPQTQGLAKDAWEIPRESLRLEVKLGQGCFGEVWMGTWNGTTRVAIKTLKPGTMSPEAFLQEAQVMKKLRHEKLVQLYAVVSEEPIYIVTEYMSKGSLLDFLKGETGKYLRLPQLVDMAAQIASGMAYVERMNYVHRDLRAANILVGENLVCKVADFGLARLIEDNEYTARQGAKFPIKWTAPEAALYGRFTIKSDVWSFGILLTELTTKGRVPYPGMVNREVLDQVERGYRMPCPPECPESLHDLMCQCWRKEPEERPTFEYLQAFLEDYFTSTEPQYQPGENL

Focal adhesion kinase 1 = Focal adhesion kinase 1 (Homo sapiens, UniProt Q05397); experiment: Inhibition of human recombinant FAK
Chain of Focal adhesion kinase 1 (Q05397 whole entry): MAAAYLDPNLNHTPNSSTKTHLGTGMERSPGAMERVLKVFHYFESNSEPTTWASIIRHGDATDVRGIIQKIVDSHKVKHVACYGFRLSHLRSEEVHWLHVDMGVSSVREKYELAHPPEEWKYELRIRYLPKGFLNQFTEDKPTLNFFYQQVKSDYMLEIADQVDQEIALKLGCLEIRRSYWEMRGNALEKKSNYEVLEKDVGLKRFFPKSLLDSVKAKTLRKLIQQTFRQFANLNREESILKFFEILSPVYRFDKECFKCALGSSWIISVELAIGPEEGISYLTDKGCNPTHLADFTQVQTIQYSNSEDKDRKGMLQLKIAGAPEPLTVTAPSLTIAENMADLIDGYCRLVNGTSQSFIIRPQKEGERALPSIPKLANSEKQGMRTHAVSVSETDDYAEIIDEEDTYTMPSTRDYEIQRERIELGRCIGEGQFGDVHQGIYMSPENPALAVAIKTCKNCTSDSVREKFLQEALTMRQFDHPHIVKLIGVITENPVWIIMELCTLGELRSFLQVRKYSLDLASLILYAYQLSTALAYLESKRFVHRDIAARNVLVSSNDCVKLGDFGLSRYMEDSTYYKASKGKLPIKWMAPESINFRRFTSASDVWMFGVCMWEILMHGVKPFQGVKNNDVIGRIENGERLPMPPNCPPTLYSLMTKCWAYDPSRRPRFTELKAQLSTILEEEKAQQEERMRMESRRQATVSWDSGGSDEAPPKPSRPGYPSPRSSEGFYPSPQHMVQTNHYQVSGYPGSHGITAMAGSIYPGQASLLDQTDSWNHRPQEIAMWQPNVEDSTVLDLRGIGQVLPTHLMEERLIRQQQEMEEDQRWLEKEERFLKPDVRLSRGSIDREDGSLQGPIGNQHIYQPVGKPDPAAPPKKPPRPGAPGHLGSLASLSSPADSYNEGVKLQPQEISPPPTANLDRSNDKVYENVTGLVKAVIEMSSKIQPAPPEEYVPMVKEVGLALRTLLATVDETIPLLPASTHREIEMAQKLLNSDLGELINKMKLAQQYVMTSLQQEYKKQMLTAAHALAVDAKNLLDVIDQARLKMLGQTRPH

Aurora kinase A = target: T3, Aurora kinase A (Homo sapiens, UniProt O14965); experiment: Inhibition of human recombinant Aurora A
T3 sequence (O14965 whole entry): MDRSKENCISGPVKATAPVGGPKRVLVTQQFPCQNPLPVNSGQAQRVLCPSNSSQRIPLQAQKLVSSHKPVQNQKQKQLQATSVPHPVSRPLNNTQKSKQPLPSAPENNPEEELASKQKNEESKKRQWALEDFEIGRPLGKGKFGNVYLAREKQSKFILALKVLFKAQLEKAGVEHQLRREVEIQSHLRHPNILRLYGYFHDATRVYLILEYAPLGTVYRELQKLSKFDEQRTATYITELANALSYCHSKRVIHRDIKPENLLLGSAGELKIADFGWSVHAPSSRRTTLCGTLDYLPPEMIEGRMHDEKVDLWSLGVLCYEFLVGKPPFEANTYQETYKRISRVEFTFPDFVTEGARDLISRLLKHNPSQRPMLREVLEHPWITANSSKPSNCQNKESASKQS
Outline: (§3)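 Aurora-A or Aurora-B, human cDNA expressed in Sf9 cells as tagged recombinant protein, phosphorylating Tetra(LRRWSLG). Reactions used 60 mM HEPES pH 7.5, Mg2+/Mn2+ (3 mM each), 1.2 mM DTT, vanadate and 1 µM [γ-33P]ATP, ran 80 min at 30 °C and were stopped with 2% H3PO4.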

[6] = target: T4, NUAK family SNF1-like kinase 1 (Homo sapiens, UniProt O60285); experiment: Inhibition of human recombinant ARK5
T4 sequence (O60285 whole entry): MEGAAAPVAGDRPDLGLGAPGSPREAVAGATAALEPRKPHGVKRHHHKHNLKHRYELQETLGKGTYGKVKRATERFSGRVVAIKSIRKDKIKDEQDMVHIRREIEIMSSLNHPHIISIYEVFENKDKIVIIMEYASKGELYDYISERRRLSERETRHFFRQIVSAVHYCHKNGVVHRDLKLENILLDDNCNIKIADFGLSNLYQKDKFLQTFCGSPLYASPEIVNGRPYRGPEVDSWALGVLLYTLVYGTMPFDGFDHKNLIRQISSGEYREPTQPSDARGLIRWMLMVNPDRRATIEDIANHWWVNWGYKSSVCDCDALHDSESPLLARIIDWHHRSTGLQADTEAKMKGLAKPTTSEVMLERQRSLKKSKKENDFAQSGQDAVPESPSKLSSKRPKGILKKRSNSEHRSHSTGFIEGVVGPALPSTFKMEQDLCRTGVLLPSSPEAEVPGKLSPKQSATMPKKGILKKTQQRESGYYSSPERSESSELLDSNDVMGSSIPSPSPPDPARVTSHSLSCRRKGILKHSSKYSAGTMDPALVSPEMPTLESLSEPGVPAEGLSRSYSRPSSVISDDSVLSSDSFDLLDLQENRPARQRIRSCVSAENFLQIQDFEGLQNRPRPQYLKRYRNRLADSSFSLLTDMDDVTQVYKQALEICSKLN
Outline: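 Human ARK5 made in Sf9 cells by baculovirus (GST- or His-tagged, affinity-purified) and read by autophosphorylation in a 33PanQinase radiometric assay. Buffer: 60 mM HEPES-NaOH pH 7.5, 3 mM MgCl2, 3 mM MnCl2, 3 µM orthovanadate, 1.2 mM DTT, PEG20000 and 1 µM [γ-33P]ATP.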

Homo sapiens = organism: Homo sapiens; experiment: Antiangiogenic activity in VEGF-induced HLMEC assessed as sprouts per bead at 1.3 uM after 24 hrs by sprouting assay; assay type: functional
Outline: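 HLMEC seeded on cytodex-3 microcarrier beads and embedded in 3D fibrinogen gel with 20 ng/mL VEGF plus compound at a final 1.3 or 2.6 µM (from 1 mM DMSO stock). Gel polymerised with 0.65 U/mL thrombin and overlaid with MCDB131, 5% FCS, 5% human serum and 200 U/mL Trasylol. Negative control: gel without growth factors. After 24 h, fixed in 1% PFA; sprouts per 50 beads counted microscopically. Triplicates per condition, n = 9 experiments.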

[7] = target: Receptor tyrosine-protein kinase erbB-2 (Homo sapiens, UniProt P04626); experiment: Inhibition of human recombinant ERBB2; outline: as §2
Insulin receptor = Insulin receptor (Homo sapiens, UniProt P06213); experiment: Inhibition of human recombinant INS-R
Aurora kinase B = Aurora kinase B (Homo sapiens, UniProt Q96GD4); experiment: Inhibition of human recombinant Aurora B; outline: as §3
Chain of Aurora kinase B (Q96GD4 whole entry): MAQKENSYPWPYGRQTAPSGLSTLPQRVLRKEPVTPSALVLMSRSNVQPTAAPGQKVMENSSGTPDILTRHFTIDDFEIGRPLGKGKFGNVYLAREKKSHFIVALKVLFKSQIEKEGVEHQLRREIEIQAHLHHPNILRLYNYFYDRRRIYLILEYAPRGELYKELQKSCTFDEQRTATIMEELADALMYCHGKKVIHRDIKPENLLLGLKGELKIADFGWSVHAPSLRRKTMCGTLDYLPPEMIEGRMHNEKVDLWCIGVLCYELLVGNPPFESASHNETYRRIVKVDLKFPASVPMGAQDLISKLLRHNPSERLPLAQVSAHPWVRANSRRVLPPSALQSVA

[8] = target: Mitogen-activated protein kinase kinase kinase 8 (Homo sapiens, UniProt P41279); experiment: Inhibition of human recombinant COT
Outline: (§4)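 Human kinases expressed in Sf9 cells by baculovirus as GST or His fusions and affinity purified. Radiometric 33PanQinase assay: 60 mM HEPES-NaOH pH 7.5, 3 mM MgCl2, 3 mM MnCl2, 3 µM orthovanadate, 1.2 mM DTT, 1 µM [γ-33P]ATP, 50-400 ng enzyme, 1% DMSO; 30 °C, 80 min. Substrates: B-Raf-VE, MEK1 KM; CDK2/CycA, histone H1; CK2-A1, casein; COT, autophosphorylation. IC50 from 10 concentrations; 33Pi incorporation by scintillation.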

[9] = target: Cyclin-dependent kinase 2 (Homo sapiens, UniProt P24941); experiment: Inhibition of human recombinant CDK2/cyclin A; outline: as §4
[10] = target: Cyclin-dependent kinase 4/cyclin D1 (Homo sapiens, UniProt P11802); experiment: Inhibition of human recombinant CDK4/cyclin D1; assay type: protein-complex assay
Outline: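 CDK4/CycD1 (human, baculovirus/Sf9, affinity-purified) with Rb-CTF as substrate. The radiometric FlashPlate assay held 1 µM [γ-33P]ATP in HEPES-NaOH pH 7.5 with 3 mM MgCl2 and 3 mM MnCl2.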

Chain of Vascular endothelial growth factor receptor 2 (P35968 whole entry, the tested form may be a part): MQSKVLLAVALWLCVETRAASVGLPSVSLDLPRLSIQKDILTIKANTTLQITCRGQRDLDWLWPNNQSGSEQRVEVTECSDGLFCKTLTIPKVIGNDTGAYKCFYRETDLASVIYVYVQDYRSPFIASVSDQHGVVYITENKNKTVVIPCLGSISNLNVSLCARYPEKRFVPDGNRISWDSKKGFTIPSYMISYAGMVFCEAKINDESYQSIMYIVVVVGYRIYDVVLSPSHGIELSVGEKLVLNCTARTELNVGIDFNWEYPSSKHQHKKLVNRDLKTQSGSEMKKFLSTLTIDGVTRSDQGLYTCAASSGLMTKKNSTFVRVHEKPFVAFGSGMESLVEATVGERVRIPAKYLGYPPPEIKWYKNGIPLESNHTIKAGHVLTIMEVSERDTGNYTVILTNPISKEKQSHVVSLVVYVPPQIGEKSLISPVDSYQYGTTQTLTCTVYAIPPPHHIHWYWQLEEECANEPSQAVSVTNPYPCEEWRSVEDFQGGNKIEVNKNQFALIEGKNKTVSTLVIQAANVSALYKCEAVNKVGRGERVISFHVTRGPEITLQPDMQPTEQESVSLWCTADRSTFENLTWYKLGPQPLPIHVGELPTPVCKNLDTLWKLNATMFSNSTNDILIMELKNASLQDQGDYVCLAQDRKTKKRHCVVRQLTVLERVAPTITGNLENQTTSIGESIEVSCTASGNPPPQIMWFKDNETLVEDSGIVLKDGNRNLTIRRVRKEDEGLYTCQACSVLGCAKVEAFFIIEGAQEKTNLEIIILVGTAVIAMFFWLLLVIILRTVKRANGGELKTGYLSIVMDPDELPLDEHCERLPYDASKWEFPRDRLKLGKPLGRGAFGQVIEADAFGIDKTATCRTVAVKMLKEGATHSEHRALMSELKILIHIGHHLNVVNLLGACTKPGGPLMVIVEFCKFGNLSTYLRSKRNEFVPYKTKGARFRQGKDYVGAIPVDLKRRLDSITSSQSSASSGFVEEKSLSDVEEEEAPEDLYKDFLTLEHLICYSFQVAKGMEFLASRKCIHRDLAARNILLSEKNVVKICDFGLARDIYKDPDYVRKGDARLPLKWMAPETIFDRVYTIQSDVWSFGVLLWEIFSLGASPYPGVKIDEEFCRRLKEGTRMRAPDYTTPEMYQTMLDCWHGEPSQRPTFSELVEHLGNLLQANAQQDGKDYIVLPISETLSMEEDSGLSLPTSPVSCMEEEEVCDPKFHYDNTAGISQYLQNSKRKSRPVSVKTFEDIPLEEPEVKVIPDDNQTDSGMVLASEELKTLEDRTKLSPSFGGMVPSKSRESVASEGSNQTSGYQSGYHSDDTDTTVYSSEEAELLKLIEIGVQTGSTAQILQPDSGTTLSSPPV

Row | Structure (SMILES) | pIC50 [1] | pIC50 [2] | pIC50 [3] | pIC50 [4] | pIC50 (Angiopoietin-1 receptor) | pIC50 [5] | pIC50 (Focal adhesion kinase 1) | pIC50 (Aurora kinase A) | pIC50 [6] | inhibition (Homo sapiens) [%] | pIC50 [7] | pIC50 (Insulin receptor) | pIC50 (Aurora kinase B) | pIC50 [8] | pIC50 [9] | pIC50 [10]
1 | COc1cc(C2=C(c3c[nH]c4ccccc34)C(O)NC2=O)cc(OC)c1OC (configuration not stated) | 5.23 | 5.47 | 4.36 |  |  |  |  |  |  |  |  |  |  |  |  | 
2 | COc1cc(C2=C(c3cn(CC4COC(C)(C)O4)c4ccccc34)CNC2=O)cc(OC)c1OC (configuration not stated) | 5.10 | 5.49 |  | 4.64 | 4.51 |  |  |  |  |  |  |  |  |  |  | 
3 | CCOCn1cc(C2=C(c3cc(OC)c(OC)c(OC)c3)C(=O)NC2)c2ccccc21 | 5.28 | 5.44 |  | 4.46 | 4.62 | 4.40 | 4.55 | 4.54 |  |  |  |  |  |  |  | 
4 | COc1ccc(C2=C(c3cn(C)c4ccccc34)C(=O)NC2)cc1 | 4.51 | 4.74 | 4.85 | 4.34 | 4.32 | 4.41 |  |  | 5.44 |  |  |  |  |  |  | 
5 | COc1cc(C2=C(c3cn(COC(C)C)c4ccccc34)CNC2=O)cc(OC)c1OC | 5.28 | 5.28 |  | 4.36 | 4.96 | 4.54 | 4.57 | 4.48 |  |  |  |  |  |  |  | 
6 | COCn1cc(C2=C(c3cc(OC)c(OC)c(OC)c3)C(=O)NC2)c2ccccc21 | 5.64 | 5.49 | 4.60 |  | 4.60 |  | 4.46 |  |  | 42 |  |  |  |  |  | 
7 | COc1cc(C2=C(c3cn(COc4ccccc4)c4ccccc34)CNC2=O)cc(OC)c1OC | 5.82 | 5.60 |  | 5.05 | 5.77 |  | 4.37 | 5.19 |  | 41 | 4.43 | 4.36 | 4.70 | 4.40 | 4.70 | 4.36
